Source: ChEMBL document CHEMBL3585296, “Flavonoids from Perovskia atriplicifolia and Their in Vitro Displacement of the Respective Radioligands for Human Opioid and Cannabinoid Receptors” (J Nat Prod, 2015)

Tests used:
[1] = biological target: T1, Delta-type opioid receptor (Homo sapiens, UniProt P41143); experiment: Displacement of [3H]DPDPE from delta opioid receptor (unknown origin) transfected into HEK293 cells by microplate scintillation counting; type: cell-based
[2] = biological target: T1, Delta-type opioid receptor; experiment: Displacement of [3H]DPDPE from delta opioid receptor (unknown origin) transfected into HEK293 cells at 10 uM by microplate scintillation counting; type: cell-based
In short: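 HEK293 cells stably expressing the δ opioid receptor were kept in DMEM with 0.2 mg/mL G418. Compound at 10 μM (triplicate dilutions) was incubated with 0.99 nM [3H]-DPDPE and 20 μg membrane for 60 min in 50 mM Tris-HCl, pH 7.4. Bound label was collected by GF/B filtration. Nonspecific binding was defined with 10 μM DPDPE. Results are given as % displacement.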

[3] = biological target: T1, Delta-type opioid receptor; experiment: Agonist activity at human delta opioid receptor transfected into HEK293 cells assessed as effect on [35S]-GTPgammaS binding at 300 uM; type: functional, cell-based
In short: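 Modified GTPγ[35S] functional assay. Tested at 300 μM. Binding is expressed as percent of the maximal GTPγ[35S] binding given by the full agonist DPDPE.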

[4] = biological target: Cannabinoid receptor 2 (Homo sapiens) (UniProt P34972); experiment: Displacement of [3H]-CP55940 from human CB2 receptor transfected into HEK293 cells at 10 uM by microplate scintillation counting; type: cell-based
In short: (§1)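 HEK293 cells stably expressing cloned human CB1 or CB2 were grown in DMEM/F-12 with 0.5 mg/mL G418. Membranes were made by sonication and differential centrifugation. Compound at 10 μM (independent triplicate dilutions) was incubated with [3H]-CP 55,940, at 1.6975 nM for CB1 or 1.959 nM for CB2. Membrane was 5 μg for CB1 or 1 μg for CB2. Incubation was 90 min at 37 °C in Tris/EDTA/NaCl/0.2% BSA, pH 7.4. Bound label was collected on GF/C filters. Nonspecific binding was defined with 10 μM CP-55,940. Results are given as % displacement.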

[5] = biological target: Cannabinoid receptor 1 (Homo sapiens) (UniProt P21554); experiment: Displacement of [3H]-CP55940 from human CB1 receptor transfected into HEK293 cells at 10 uM by microplate scintillation counting; type: cell-based; in short: as §1
Sequence of Cannabinoid receptor 1 (Homo sapiens) (P21554 whole entry): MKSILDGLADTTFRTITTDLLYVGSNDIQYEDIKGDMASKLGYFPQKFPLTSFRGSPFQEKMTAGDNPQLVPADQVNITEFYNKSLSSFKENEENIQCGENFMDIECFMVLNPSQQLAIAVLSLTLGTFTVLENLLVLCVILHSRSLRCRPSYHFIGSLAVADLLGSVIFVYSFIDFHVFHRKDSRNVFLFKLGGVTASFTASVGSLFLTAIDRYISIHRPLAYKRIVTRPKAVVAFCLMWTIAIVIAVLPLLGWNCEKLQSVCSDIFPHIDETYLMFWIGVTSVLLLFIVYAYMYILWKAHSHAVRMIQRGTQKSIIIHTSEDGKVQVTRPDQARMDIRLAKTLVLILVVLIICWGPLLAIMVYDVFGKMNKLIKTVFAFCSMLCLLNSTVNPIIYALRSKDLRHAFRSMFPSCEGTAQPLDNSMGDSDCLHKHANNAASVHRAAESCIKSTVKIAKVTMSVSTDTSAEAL

Sequence of Cannabinoid receptor 2 (Homo sapiens) (P34972 whole entry): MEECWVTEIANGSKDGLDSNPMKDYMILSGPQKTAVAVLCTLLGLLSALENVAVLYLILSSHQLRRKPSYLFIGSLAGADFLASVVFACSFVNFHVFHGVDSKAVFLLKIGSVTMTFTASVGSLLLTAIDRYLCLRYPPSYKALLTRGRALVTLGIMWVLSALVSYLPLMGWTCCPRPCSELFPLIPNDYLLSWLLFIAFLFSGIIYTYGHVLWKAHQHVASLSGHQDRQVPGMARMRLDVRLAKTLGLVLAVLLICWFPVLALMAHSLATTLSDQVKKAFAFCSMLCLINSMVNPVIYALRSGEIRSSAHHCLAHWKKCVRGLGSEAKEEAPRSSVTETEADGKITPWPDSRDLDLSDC
T1 sequence (P41143 whole entry): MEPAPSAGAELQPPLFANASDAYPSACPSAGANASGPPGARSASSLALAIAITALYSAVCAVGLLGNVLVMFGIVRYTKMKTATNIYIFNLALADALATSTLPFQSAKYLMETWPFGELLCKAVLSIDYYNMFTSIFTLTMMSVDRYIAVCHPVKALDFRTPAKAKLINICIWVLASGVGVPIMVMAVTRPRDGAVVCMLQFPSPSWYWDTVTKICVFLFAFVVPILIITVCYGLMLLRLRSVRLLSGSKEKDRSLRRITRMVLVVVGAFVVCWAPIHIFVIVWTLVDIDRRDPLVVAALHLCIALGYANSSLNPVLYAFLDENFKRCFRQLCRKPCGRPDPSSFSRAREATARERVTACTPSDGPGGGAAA

SMILES	Ki [1]	Activity [2]	Activity [3]	Activity [4]	Activity [5]
COc1ccc(-c2cc(=O)c3c(O)c(OC)c(OC)cc3o2)cc1OC	3.1 µM	86%	32%	4.2%	3%
COc1ccc(-c2cc(=O)c3c(O)c(OC)c(O)cc3o2)cc1OC		19.9%		12.5%	0.3%
COc1ccc(-c2cc(=O)c3c(O)c(OC)c(O)cc3o2)cc1 [PECTOLINARIGENIN]	8.4 µM	79.9%	48%	13.5%	19.3%
COc1ccc(-c2cc(=O)c3c(O)c(OC)c(OC)cc3o2)cc1 [SALVIGENIN]	> 26 µM	31.6%	88%	8.3%	1.7%
